Source: ChEMBL document CHEMBL4619773, “Chemoreactive-Inspired Discovery of Influenza A Virus Dual Inhibitor to Block Hemagglutinin-Mediated Adsorption and Membrane Fusion” (J Med Chem, 2020)
Active and inactive are the calls of the source. The calls are words filed in the database; no cut-off is given here.

Legend:
[1] = test system: Influenza A virus (A/Puerto Rico/8/1934(H1N1)); experiment: Inhibition of Hemagglutinin T30N/E233D/T359A mutant in Influenza A virus (A/Puerto Rico/8/1934(H1N1))/H1N1 pseudovirus infected in 293FT cells assessed as reduction in virus infection at 50 ug/ml pre-treated with virus before infection and measured after 48 hrs by inverted fluorescence microscopy; format: cell-based
Method in brief: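 GFP-reporter lentiviral pseudoviruses bearing PR8 wild-type or mutant (T30N/E233D/T359A or T359A) HA plus NA were produced in 293FT cells. Pseudovirus was pretreated with 50 µg/ml compound for 1 h at 37 °C before infection. GFP-positive cells were counted by fluorescence microscopy at 48 h p.i.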

[2] = test system: Influenza A virus (A/Puerto Rico/8/1934(H1N1)); experiment: Inhibition of Hemagglutinin T359A mutant in Influenza A virus (A/Puerto Rico/8/1934(H1N1))/H1N1 pseudovirus infected in 293FT cells assessed as reduction in virus infection at 50 ug/ml pre-treated with virus before infection and measured after 48 hrs by inverted fluorescence microscopy; format: cell-based
Method in brief: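 PR8 pseudoviruses (IAV-GFP) carrying wild-type HA or a mutant HA (T30N/E233D/T359A or T359A) were made in 293FT cells by co-transfecting HA, NA, HIV backbone and GFP reporter plasmids, and supernatants were harvested at 48 h. Pseudovirus was pretreated with compound at 50 µg/ml for 1 h at 37 °C before infection. Infected GFP-positive cells were viewed by fluorescence microscopy 48 h p.i.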

CC(=O)c1cc(C)c(O)c(Cc2[nH]c3ccccc3c2Cc2c(O)c(C)cc(C(C)=O)c2O)c1O
inhibition [1]: inactive | inhibition [2]: inactive
